# Source: article PMC8923172 (Antimicrobial Agents and Chemotherapy, 2022)
# Marks after values point to notes of the source that are not given here. Residues, ends and D or L forms follow the SMILES beside them.
# Experiments:
# [1] = Single-dose i.v. pharmacokinetics in mice; type: in vivo, CD-1 mice; conditions: 5 mg/kg single i.v. bolus, n=4/time point
# In short: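 Male and female CD-1 mice received a single 5 mg/kg i.v. bolus into the lateral tail vein, with 2/sex per time point. EDTA blood was taken by terminal cardiac puncture at 0.25, 1, 2, 4, 8 and 24 h; plasma was stored at −80°C. Sparse-sampling NCA used nominal times, linear-up/log-down AUC, and excluded values below LLOQ.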
# [2] = Hematology of cynomolgus monkeys at the end of treatment; type: in vivo; conditions: median (IQR)
# In short: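 GLP 10-day study in male and female cynomolgus monkeys (n = 3-5/sex/group) dosed once daily with 0 (placebo), 5, 10 or 15 mg/kg test compound by i.v. infusion over 60 ± 5 min. Hematology, serum chemistry and coagulation were taken at end of treatment and reported as median (IQR). Dose groups were compared by Kruskal-Wallis with Dunn's multiple comparison test.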
# in vivo = conditions: Sprague-Dawley, rat, iv
smiles,measurement,setting,value
"CC[C@H](C)[C@@H]1NC(=O)[C@@H]2CSSC[C@H](NC(=O)[C@H](CCCNC(=N)N)NC(=O)[C@@H]3CSSC[C@H](NC1=O)C(=O)N[C@@H]([C@@H](C)O)C(=O)N[C@@H](CCCNC(=N)N)C(=O)NCC(=O)N[C@@H](Cc1ccccc1)C(=O)N3)C(=O)N[C@@H](CC(C)C)C(=O)N[C@H]1CSSC[C@H](NC(=O)[C@H](C(C)C)NC(=O)CNC(=O)[C@H](CCCNC(=N)N)NC(=O)[C@H](CCCNC(=N)N)NC1=O)C(=O)N[C@@H](CCCNC(=N)N)C(=O)N2 [RTD-1, Rhesus theta (θ) defensin-1] (HELM PEPTIDE1{G.F.C.R.C.L.C.R.R.G.V.C.R.C.I.C.T.R}$PEPTIDE1,PEPTIDE1,3:R3-16:R3|PEPTIDE1,PEPTIDE1,5:R3-14:R3|PEPTIDE1,PEPTIDE1,7:R3-12:R3|PEPTIDE1,PEPTIDE1,1:R1-18:R2$$$V2.0)",AUC0-∞,[1]; pooled NCA,"12,497 ng · h/mL"
same,AUCτ,[1]; pooled NCA,"12,282 ng · h/mL"
same,CL,[1]; pooled NCA,6.67 mL/min/kg
same,MRT,[1]; pooled NCA,2.62 h
same,λz,[1]; pooled NCA,0.114 h⁻¹
same,Cmax,"[1]; pooled, estimate (SE)","8,919 (1,088)^b ng/mL"
same,"Basophils, absolute","[2]; female, 5 mg/kg/day",0.05 (0.01) 10^3/mm^3
same,"Eosinophils, absolute","[2]; female, 5 mg/kg/day",0.32 (0.27) 10^3/mm^3
same,Hematocrit,"[2]; female, 5 mg/kg/day",43.80 (3.15) %
same,Hemoglobin,"[2]; female, 5 mg/kg/day",12.90 (0.35) g/dL
same,"LUC, absolute","[2]; female, 5 mg/kg/day",0.11 (0.02) 10^3/mm^3
same,"Lymphocytes, absolute","[2]; female, 5 mg/kg/day",3.40 (1.18) 10^3/mm^3
same,MCH,"[2]; female, 5 mg/kg/day",21.20 (1.10) pg
same,MCHC,"[2]; female, 5 mg/kg/day",29.50 (1.35) g/dL
same,MCV,"[2]; female, 5 mg/kg/day",69.20 (1.70) fL
same,"Monocytes, absolute","[2]; female, 5 mg/kg/day",0.53 (0.21) 10^3/mm^3
same,"Neutrophils, absolute","[2]; female, 5 mg/kg/day",6.43 (2.10) 10^3/mm^3
same,Platelets,"[2]; female, 5 mg/kg/day",576.00 (58.00) 10^3/mm^3
same,RBC,"[2]; female, 5 mg/kg/day",6.05 (0.47) 10^6/mm^3
same,RDW,"[2]; female, 5 mg/kg/day",15.10 (0.50) %
same,"Reticulocytes, absolute","[2]; female, 5 mg/kg/day",53.60 (17.00) 10^9/L
same,WBC,"[2]; female, 5 mg/kg/day",12.70 (2.30) 10^3/mm^3
same,"Basophils, absolute","[2]; female, 10 mg/kg/day",0.06 (0.04) 10^3/mm^3
same,"Eosinophils, absolute","[2]; female, 10 mg/kg/day",0.40 (0.06) 10^3/mm^3
same,Hematocrit,"[2]; female, 10 mg/kg/day",38.50 (4.60) %
same,Hemoglobin,"[2]; female, 10 mg/kg/day",10.70 (1.25) g/dL
same,"LUC, absolute","[2]; female, 10 mg/kg/day",0.10 (0.01) 10^3/mm^3
same,"Lymphocytes, absolute","[2]; female, 10 mg/kg/day",4.46 (1.00) 10^3/mm^3
same,MCH,"[2]; female, 10 mg/kg/day",20.20 (1.00) pg
same,MCHC,"[2]; female, 10 mg/kg/day",28.80 (0.70) g/dL
same,MCV,"[2]; female, 10 mg/kg/day",69.70 (4.30) fL
same,"Monocytes, absolute","[2]; female, 10 mg/kg/day",0.66 (0.13) 10^3/mm^3
same,"Neutrophils, absolute","[2]; female, 10 mg/kg/day",5.08 (5.64) 10^3/mm^3
same,Platelets,"[2]; female, 10 mg/kg/day",497.00 (214.50) 10^3/mm^3
same,RBC,"[2]; female, 10 mg/kg/day",5.30 (0.94) 10^6/mm^3
same,RDW,"[2]; female, 10 mg/kg/day",15.10 (0.70) %
same,"Reticulocytes, absolute","[2]; female, 10 mg/kg/day",70.30 (33.40) 10^9/L
same,WBC,"[2]; female, 10 mg/kg/day",10.70 (6.80) 10^3/mm^3
same,"Basophils, absolute","[2]; female, 15 mg/kg/day",0.12 (0.01) 10^3/mm^3
same,"Eosinophils, absolute","[2]; female, 15 mg/kg/day",0.34 (0.10) 10^3/mm^3
same,Hematocrit,"[2]; female, 15 mg/kg/day",38.50 (6.90) %
same,Hemoglobin,"[2]; female, 15 mg/kg/day",10.90 (1.70) g/dL
same,"LUC, absolute","[2]; female, 15 mg/kg/day",0.16 (0.06) 10^3/mm^3
same,"Lymphocytes, absolute","[2]; female, 15 mg/kg/day",5.09 (2.32) 10^3/mm^3
same,MCH,"[2]; female, 15 mg/kg/day",19.90 (0.30) pg
same,MCHC,"[2]; female, 15 mg/kg/day",28.80 (1.10) g/dL
same,MCV,"[2]; female, 15 mg/kg/day",68.90 (2.00) fL
same,"Monocytes, absolute","[2]; female, 15 mg/kg/day",0.79 (0.15)^c 10^3/mm^3
same,"Neutrophils, absolute","[2]; female, 15 mg/kg/day",11.31 (5.67) 10^3/mm^3
same,Platelets,"[2]; female, 15 mg/kg/day",513.00 (299.00) 10^3/mm^3
same,RBC,"[2]; female, 15 mg/kg/day",6.04 (1.28) 10^6/mm^3
same,RDW,"[2]; female, 15 mg/kg/day",14.70 (1.80) %
same,"Reticulocytes, absolute","[2]; female, 15 mg/kg/day",83.90 (46.10) 10^9/L
same,WBC,"[2]; female, 15 mg/kg/day",16.10 (5.40) 10^3/mm^3
same,"Basophils, absolute","[2]; male, 5 mg/kg/day",0.12 (0.08) 10^3/mm^3
same,"Eosinophils, absolute","[2]; male, 5 mg/kg/day",0.26 (0.12) 10^3/mm^3
same,Hematocrit,"[2]; male, 5 mg/kg/day",43.10 (3.05) %
same,Hemoglobin,"[2]; male, 5 mg/kg/day",12.70 (0.85) g/dL
same,"LUC, absolute","[2]; male, 5 mg/kg/day",0.15 (0.07) 10^3/mm^3
same,"Lymphocytes, absolute","[2]; male, 5 mg/kg/day",6.85 (3.12) 10^3/mm^3
same,MCH,"[2]; male, 5 mg/kg/day",19.80 (0.55) pg
same,MCHC,"[2]; male, 5 mg/kg/day",26.40 (1.55) g/dL
same,MCV,"[2]; male, 5 mg/kg/day",75.10 (2.10) fL
same,"Monocytes, absolute","[2]; male, 5 mg/kg/day",0.74 (0.23) 10^3/mm^3
same,"Neutrophils, absolute","[2]; male, 5 mg/kg/day",4.65 (3.33) 10^3/mm^3
same,Platelets,"[2]; male, 5 mg/kg/day",358.00 (21.50) 10^3/mm^3
same,RBC,"[2]; male, 5 mg/kg/day",6.06 (0.42) 10^6/mm^3
same,RDW,"[2]; male, 5 mg/kg/day",15.40 (1.00) %
same,"Reticulocytes, absolute","[2]; male, 5 mg/kg/day",43.70 (23.20) 10^9/L
same,WBC,"[2]; male, 5 mg/kg/day",14.70 (5.95) 10^3/mm^3
same,"Basophils, absolute","[2]; male, 10 mg/kg/day",0.08 (0.04) 10^3/mm^3
same,"Eosinophils, absolute","[2]; male, 10 mg/kg/day",0.20 (0.06) 10^3/mm^3
same,Hematocrit,"[2]; male, 10 mg/kg/day",42.60 (5.20) %
same,Hemoglobin,"[2]; male, 10 mg/kg/day",11.90 (1.30) g/dL
same,"LUC, absolute","[2]; male, 10 mg/kg/day",0.15 (0.01) 10^3/mm^3
same,"Lymphocytes, absolute","[2]; male, 10 mg/kg/day",5.85 (2.85) 10^3/mm^3
same,MCH,"[2]; male, 10 mg/kg/day",20.30 (1.00) pg
same,MCHC,"[2]; male, 10 mg/kg/day",27.90 (0.35) g/dL
same,MCV,"[2]; male, 10 mg/kg/day",72.00 (4.00) fL
same,"Monocytes, absolute","[2]; male, 10 mg/kg/day",0.63 (0.18) 10^3/mm^3
same,"Neutrophils, absolute","[2]; male, 10 mg/kg/day",4.31 (1.38) 10^3/mm^3
same,Platelets,"[2]; male, 10 mg/kg/day",450.00 (114.00) 10^3/mm^3
same,RBC,"[2]; male, 10 mg/kg/day",6.35 (0.58) 10^6/mm^3
same,RDW,"[2]; male, 10 mg/kg/day",17.20 (1.35) %
same,"Reticulocytes, absolute","[2]; male, 10 mg/kg/day",60.00 (71.70) 10^9/L
same,WBC,"[2]; male, 10 mg/kg/day",11.00 (1.75) 10^3/mm^3
same,"Basophils, absolute","[2]; male, 15 mg/kg/day",0.11 (0.10) 10^3/mm^3
same,"Eosinophils, absolute","[2]; male, 15 mg/kg/day",0.39 (0.70) 10^3/mm^3
same,Hematocrit,"[2]; male, 15 mg/kg/day",38.40 (2.30) %
same,Hemoglobin,"[2]; male, 15 mg/kg/day",11.10 (0.90) g/dL
same,"LUC, absolute","[2]; male, 15 mg/kg/day",0.17 (0.11)^c 10^3/mm^3
same,"Lymphocytes, absolute","[2]; male, 15 mg/kg/day",4.78 (2.17) 10^3/mm^3
same,MCH,"[2]; male, 15 mg/kg/day",20.20 (0.90) pg
same,MCHC,"[2]; male, 15 mg/kg/day",28.90 (1.20) g/dL
same,MCV,"[2]; male, 15 mg/kg/day",71.20 (3.40) fL
same,"Monocytes, absolute","[2]; male, 15 mg/kg/day",1.10 (0.74) 10^3/mm^3
same,"Neutrophils, absolute","[2]; male, 15 mg/kg/day",7.62 (9.59) 10^3/mm^3
same,Platelets,"[2]; male, 15 mg/kg/day",634.00 (42.00)^d 10^3/mm^3
same,RBC,"[2]; male, 15 mg/kg/day",5.56 (0.40) 10^6/mm^3
same,RDW,"[2]; male, 15 mg/kg/day",14.80 (0.80) %
same,"Reticulocytes, absolute","[2]; male, 15 mg/kg/day",69.10 (47.50) 10^9/L
same,WBC,"[2]; male, 15 mg/kg/day",14.90 (12.80) 10^3/mm^3
same,"mortality (found dead day 15, determined unrelated to treatment)",5 mg/kg/day,1 out of 16
same,LOAEL,i.v.,20 mg/kg
same,NOAEL,i.v. once daily x7 days,10 mg/kg/day
same,"acute, treatment-related mortality","single i.v. 20 mg/kg, day 1",5 out of 12
same,Vd,"in vivo; both, 20 mg/kg",0.756 L/kg
same,level at 600 h,"in vivo; female, 10 mg/kg",12.5 ng/mL
